We go through 36 sequences from the array DNA melting data of Ke et al. (doi:10.1101/2024.01.08.574731).

Series [1] can be described thus: folding enthalpy; higher = less favourable; fluorescence melt of hairpins on a sequencing array, two-state fit. Particulars: sodium 0.088 M. The procedure, abridged: (§1)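 Folding enthalpy and melting temperature were estimated with bootstrapped two-state fits and combined across four replicates by inverse-variance weighting, with fitted temperatures raised by 9.35 °C to match UV melts. The data were Cy3 fluorescence of library hairpins, with annealed Cy3 and quencher oligos, on a sequenced MiSeq flow cell in 50 mM Na-HEPES pH 8.0, 25 mM NaCl, imaged in 2.5 °C steps up to 60 °C and normalised to pre-quench Cy3 and control constructs.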

A short description of series [2]: melting temperature; fluorescence melt of hairpins on a sequencing array, two-state fit, raised by 9.35 °C to match UV melts. Particulars: sodium 0.088 M. In short, it runs like this:
as §1

Regarding GGAAGCGAAAGCTAGTCC ((((((....)))..))), the folding enthalpy in series [1] is -9.98 kcal/mol. For the same sequence, the Tm in series [2] was 25.8 °C.
Regarding GGAAGCGAAAGCTTCTCC ((((((....)))..))), the folding enthalpy in series [1] was -9.47 kcal/mol. For the same sequence, in series [2], the Tm was 53.3 °C.
In the case of GGAAGGCGAAAGCCGTCC (((.(((....))).))), the folding enthalpy in series [1] is -15.5 kcal/mol. Also, in series [2], the Tm was determined as 58 °C.
On the same counts, the results for GGAAGGCGAAAGCCTCC (((.(((....)))))) are -14.1 kcal/mol and 56.9 °C.
Consider GGAAGGGGAAACCCTTTC (.(((((....))))).), for which, in series [1], the folding enthalpy was -24.2 kcal/mol. The Tm in series [2] was 44.7 °C.
In the same order, the values of GGAAGGTCGAAAGACTCC (((..(((....)))))) are -13.8 kcal/mol and 33.1 °C.
On the same counts, the results for GGAATACGAAAGTACTCC (((.(((....))).))) are -27.4 kcal/mol and 39.5 °C.
In the same order, the values of GGAATAGAAATATTCC ((((((....)))))) are -29.3 kcal/mol and 41.7 °C.
GGAATAGGAAACTATCCC ((.((((....)))).)): the folding enthalpy in series [1] was -10.9 kcal/mol. In series [2], the Tm stood at 28 °C.
On the same counts, the results for GGAATATCGAAAGATTCC (((..(((....)))))) are -20 kcal/mol and 33.3 °C.
Turning to GGAATCGAAAGATACTCC ((((((....)))..))), the folding enthalpy in series [1] is -9.63 kcal/mol. Further, the Tm in series [2] is 24.7 °C.
Take GGAATCGAAAGATATTCC ((((((....)))..))): the folding enthalpy in series [1] is -16 kcal/mol. The Tm in series [2] was 29.7 °C.
On the same counts, the results for GGAATCGAAAGATCTCC ((((((....))).))) are -18.4 kcal/mol and 30.8 °C.
Regarding GGAATCGAAAGATGTCC ((((((....))).))), in series [1], the folding enthalpy was -15.6 kcal/mol. Moreover, in series [2], the Tm was 32.5 °C.
On the same counts, the results for GGAATCGAAAGATTGTCC ((((((....)))..))) are -11.1 kcal/mol and 27.2 °C.
As for GGAATCGGAAACGATCCC ((.((((....)))).)), in series [1], the folding enthalpy is -25.9 kcal/mol. For the same sequence, the Tm in series [2] is 45.5 °C.
On the same counts, the results for GGAATCTCGAAAGAGTCC (((..(((....)))))) are -18.4 kcal/mol and 33.2 °C.
For GGAATGCGAAAGCATCC (((.(((....)))))), the folding enthalpy in series [1] was -15.9 kcal/mol. The Tm in series [2] is 55.5 °C.
On the same counts, the results for GGAATGGCGAAAGCCTCC (((..(((....)))))) are -10.2 kcal/mol and 36.7 °C.
In the same order, the values of GGAATGGGAAACCATCCC ((.((((....)))).)) are -24 kcal/mol and 38.6 °C.
On the same counts, the results for GGAATGGGAAACTATTCC (((((.(....).))))) are -25.9 kcal/mol and 42.3 °C.
Turning to GGAATTCCGAAAGGATCC (((..(((....)))))), the folding enthalpy in series [1] is -10.9 kcal/mol. Further, the Tm in series [2] came to 28 °C.
On the same counts, the results for GGAATTCGAAAGAACTCC (((.(((....))).))) are -28.1 kcal/mol and 36.4 °C.
With GGAATTGGAAACAATTTC (.(((((....))))).), the folding enthalpy in series [1] was -32.8 kcal/mol. Besides, the Tm in series [2] was 39.5 °C.
In the same order, the values of GGACAAACGAAAGTTTCC (((..(((....)))))) are -9.9 kcal/mol and 25.4 °C.
On the same counts, the results for GGACAACCGAAAGGTTCC (((..(((....)))))) are -10.9 kcal/mol and 29.4 °C.
On the same counts, the results for GGACAACGAAAGTTATCC (((.(((....))).))) are -29.4 kcal/mol and 40 °C.
For the sequence GGACAACGAAAGTTTCC (((.(((....)))))), the folding enthalpy in series [1] is -20.1 kcal/mol. The Tm in series [2] amounted to 38.3 °C.
GGACACGAAAGTGAGTCC ((((((....)))..))): in series [1], the folding enthalpy was -21 kcal/mol. The Tm in series [2] was found to be 44.8 °C.
As for GGACACGAAAGTGATTCC ((((((....)))..))), in series [1], the folding enthalpy was -14.7 kcal/mol. Further, in series [2], the Tm was 31.7 °C.
In the same order, the values of GGACACGAAAGTGCGTCC ((((((....)))..))) are -18.2 kcal/mol and 40.5 °C.
Take GGACACGAAAGTGGCTCC ((((((....)))..))): in series [1], the folding enthalpy was -11.8 kcal/mol. For the same sequence, the Tm in series [2] was 49 °C.
Take GGACACGAAAGTGTGTCC ((((((....)))..))): the folding enthalpy in series [1] is -30.6 kcal/mol. For the same sequence, the Tm in series [2] was found to be 55.5 °C.
On the same counts, the results for GGACAGACGAAAGTCTCC (((..(((....)))))) are -10.2 kcal/mol and 30.4 °C.
In the same order, the values of GGACATGGAAACATGTTC (.(((((....))))).) are -27.6 kcal/mol and 47.4 °C.
In the same order, the values of GGACCAGGAAACTGGTTC (.(((((....))))).) are -24.6 kcal/mol and 51.8 °C.
